Assays:
Format in all cases: functional
RXF 393 = test: Growth inhibition of human RXF393 cells assessed as cell growth at 10 uM after 48 hrs by sulforhodamine B assay; conditions: RXF 393, 48 h, read-out: Activity
Summary of the method: (§1)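 Single-dose NCI-60 screen: adherent cells in RPMI 1640 with 5% FBS were exposed to 10 µM for 48 h at 37 °C after a 24 h preincubation. They were fixed in situ with cold TCA (10% final), stained with 0.4% SRB in 1% acetic acid, solubilized in 10 mM Tris base, and read at 515 nm. Percent growth was taken relative to time-zero and control plates.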

SW-620 = test: Growth inhibition of human SW620 cells assessed as cell growth at 10 uM after 48 hrs by sulforhodamine B assay; conditions: SW-620, 48 h, read-out: Activity
Summary of the method: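 Single-dose NCI-60 test at 10 µM. Cells were grown in RPMI 1640 with 5% FBS and 2 mM L-glutamine, preincubated 24 h, with T0 plates TCA-fixed. Exposure was 48 h at 37 °C, 5% CO2. Cells were fixed with cold TCA (final 10%, 4 °C, 60 min), stained with SRB and read at 515 nm. Percent growth was taken relative to T0 and untreated control; negative values denote cell kill.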

CAKI-1 = test: Growth inhibition of human CAKI-1 cells assessed as cell growth at 10 uM after 48 hrs by sulforhodamine B assay; conditions: CAKI-1, 48 h, read-out: Activity
Summary of the method: (§2)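 NCI-60 single-dose screen at 10 µM: cells in RPMI 1640 with 5% FBS, preincubated 24 h, then exposed 48 h at 37 °C. TCA fixation (16% final for suspension cells), SRB staining, absorbance 515 nm. Percent growth relative to time-zero and untreated control plates; negative values indicate cell kill.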

MDA-MB-231 = test: Growth inhibition of human MDA-MB-231 cells assessed as cell growth at 10 uM after 48 hrs by sulforhodamine B assay; conditions: MDA-MB-231, 48 h, read-out: Activity; summary of the method: as §1
HCT-15 = test: Growth inhibition of human HCT15 cells assessed as cell growth at 10 uM after 48 hrs by sulforhodamine B assay; conditions: HCT-15, 48 h, read-out: Activity; summary of the method: as §2
SK-MEL-5 = test: Growth inhibition of human SK-MEL-5 cells assessed as cell growth at 10 uM after 48 hrs by sulforhodamine B assay; conditions: SK-MEL-5, 48 h, read-out: Activity; summary of the method: as §1
NCI-H23 = test: Growth inhibition of human NCI-H23 cells assessed as cell growth at 10 uM after 48 hrs by sulforhodamine B assay; conditions: NCI-H23, 48 h, read-out: Activity; summary of the method: as §1
HOP-92 = test: Growth inhibition of human HOP92 cells assessed as cell growth at 10 uM after 48 hrs by sulforhodamine B assay; conditions: HOP-92, 48 h, read-out: Activity; summary of the method: as §2
BT-549 = test: Growth inhibition of human BT549 cells assessed as cell growth at 10 uM after 48 hrs by sulforhodamine B assay; conditions: BT-549, 48 h, read-out: Activity; summary of the method: as §2
OVCAR-8 = test: Growth inhibition of human OVCAR8 cells assessed as cell growth at 10 uM after 48 hrs by sulforhodamine B assay; conditions: OVCAR-8, 48 h, read-out: Activity; summary of the method: as §1
[1] = Growth inhibition of human HCC2998 cells assessed as cell growth at 10 uM after 48 hrs by sulforhodamine B assay; conditions: HCC 2998, 48 h, read-out: Activity; summary of the method: as §2
SK-MEL-2 = test: Growth inhibition of human SK-MEL-2 cells assessed as cell growth at 10 uM after 48 hrs by sulforhodamine B assay; conditions: SK-MEL-2, 48 h, read-out: Activity; summary of the method: as §1
CCRF-CEM = test: Growth inhibition of human CCRF-CEM cells assessed as cell growth at 10 uM after 48 hrs by sulforhodamine B assay; conditions: read-out: Activity; summary of the method: as §2
SR = test: Growth inhibition of human SR cells assessed as cell growth at 10 uM after 48 hrs by sulforhodamine B assay; conditions: read-out: Activity
Summary of the method: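 Suspension line in RPMI 1640 with 5% FBS, single 10 µM dose for 48 h. Settled cells were fixed with TCA (final 16%), then SRB-stained and read at 515 nm. Percent growth was taken versus T0 and control; negative values denote cytotoxicity.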

OVCAR-4 = test: Growth inhibition of human OVCAR4 cells assessed as cell growth at 10 uM after 48 hrs by sulforhodamine B assay; conditions: OVCAR-4, 48 h, read-out: Activity; summary of the method: as §1

| Structure (SMILES) | growth at 10 µM (RXF 393) [%] | growth at 10 µM (SW-620) [%] | growth at 10 µM (CAKI-1) [%] | growth at 10 µM (MDA-MB-231) [%] | growth at 10 µM (HCT-15) [%] | growth at 10 µM (SK-MEL-5) [%] | growth at 10 µM (NCI-H23) [%] | growth at 10 µM (HOP-92) [%] | growth at 10 µM (BT-549) [%] | growth at 10 µM (OVCAR-8) [%] | growth at 10 µM [1] [%] | growth at 10 µM (SK-MEL-2) [%] | growth at 10 µM (CCRF-CEM) [%] | growth at 10 µM (SR) [%] | growth at 10 µM (OVCAR-4) [%] |
| --- | --- | --- | --- | --- | --- | --- | --- | --- | --- | --- | --- | --- | --- | --- | --- |
| CC(C)=CCC/C(C)=C/CC/C(C)=C/CC[C@]1(C)CCc2c3c(c(C)c(C)c2O1)OCN(CCCCCCCCCCCCO)C3 | 92.5 | 109 | 96.2 | 119 | 100 | 92.8 | 104 | 107 | 127 | 100 | 102 | 76.8 | 95.2 | 67.2 | 107 |
| CC(C)=CCC/C(C)=C/CC/C(C)=C/CC[C@]1(C)CCc2c(CNCCc3ccc(O)cc3)c(O)c(C)c(C)c2O1 |  | 101 | 86.1 | 89.5 | 106 | 111 | 91.5 | 94.6 | 105 | 84.8 | 57.7 | 117 | 75.2 | 18.5 | 91 |
| CC(C)=CCC/C(C)=C/CC/C(C)=C/CC[C@]1(C)CCc2c3c(c(C)c(C)c2O1)OCN(CCc1ccc(O)cc1)C3 |  | 48.4 | 84.2 | 68.5 | 102 | 115 | 88.2 | 87.9 | 113 | 42.1 | 23.3 | 121 | 49.6 | 16.3 | 81.4 |
| COc1ccc(CCNCc2c(O)c(C)c(C)c3c2CC[C@@](C)(CC/C=C(\C)CC/C=C(\C)CCC=C(C)C)O3)cc1OC |  | 47.2 | 86.6 | 78.6 | 104 | 108 | 84.9 | 104 | 118 | 66.8 | -25.9 | 113 | 75.3 | 7.87 | 84 |
| CC(C)=CCC/C(C)=C/CC/C(C)=C/CC[C@]1(C)CCc2c3c(cc(C)c2O1)OCN(CCCCCCCCCCCCO)C3 | 34.4 | 95.2 | 78.3 | 99.8 | 82.9 | 58.1 | 77.3 |  | 114 | 11.7 | 68.7 | 15.3 | 13.6 | -19.6 | 77.5 |

— ChEMBL document CHEMBL2380254, “Optimization of tocotrienols as antiproliferative and antimigratory leads” (Eur J Med Chem, 2013)
